Results: ChEMBL document CHEMBL1151458, “Comparative analysis of the bactericidal activities of amphibian peptide analogues against multidrug-resistant nosocomial bacterial strains” (2008)

Assays:
Assay type in all cases: functional
[1] = test system: Pseudomonas aeruginosa; experiment: Bactericidal activity against Pseudomonas aeruginosa isolate 3 with AMP-CFZ-CTX-CIP-GEN-IPM-LVX-SXT-TET-TOB resistance phenotype assessed as concentration required for >= 3 log10 CFU/ml reduction in viable bacteria in sodium phosphate buffer at pH 7.4 after 1.5 hrs by liquid microdilution assay
Method in brief: (§1)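 Clinical multidrug-resistant isolates grown to mid-log in tryptone soy broth and stored frozen. Exponential cells resuspended in 10 mM sodium phosphate buffer, pH 7.4, at 1 × 10^7 CFU/ml; 10 μl incubated with graded peptide concentrations in 100 μl at 37°C for 1.5 h. Plated on tryptone soy agar, CFU read after 24 h at 37°C. Peptide stocks in 20% ethanol.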

[2] = test system: Staphylococcus aureus; experiment: Bactericidal activity against Staphylococcus aureus isolate 1 with AMC-AMP-CIP-ERY-GEN-OXA-RIF resistance phenotype assessed as concentration required for >= 3 log10 CFU/ml reduction in viable bacteria in 20% heat-inactivated human serum after 1.5 hrs by liquid microdilution assay
Method in brief: (§2)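 The buffer microdilution kill assay (1 × 10^7 CFU/ml mid-log cells, 10 μl in 100 μl, 37°C, 1.5 h, CFU on tryptone soy agar after 24 h) with serum added to 20% or 40% final. Serum was pooled from five healthy donors, clotted at room temperature, spun at 300 × g and heat-inactivated at 56°C for 30 min.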

[3] = test system: Pseudomonas aeruginosa; experiment: Bactericidal activity against Pseudomonas aeruginosa isolate 1 with AMP-CFZ-CIP-CTX-CXM-GEN-LVX-SXT-TET resistance phenotype assessed as concentration required for >= 3 log10 CFU/ml reduction in viable bacteria in 40% heat-inactivated human serum after 1.5 hrs by liquid microdilution assay; method in brief: as §2
[4] = test system: Acinetobacter baumannii; experiment: Antimicrobial activity against Acinetobacter baumannii isolate 3 with AMP-AMC-CFZ-CIP-IPM-SXT-TET-TOB resistance phenotype assessed as time to kill at bactericidal concentration
Method in brief: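 Time-kill in 10 mM sodium phosphate buffer, pH 7.4: 1 × 10^7 CFU/ml mid-log clinical isolate (10 μl) exposed at 37°C to peptide at the 1.5-h bactericidal concentration or twofold that, in 100 μl. Samples taken from 2 min onward, plated on tryptone soy agar, CFU counted after 24 h at 37°C. Killing taken as ≥3 log10 CFU/ml drop.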

[5] = test system: Enterococcus faecium; experiment: Bactericidal activity against Enterococcus faecium isolate 3 with AMP-CIP-CTX-ERY-GEN-LVX-SXT-TEC-VAN resistance phenotype assessed as concentration required for >= 3 log10 CFU/ml reduction in viable bacteria in sodium phosphate buffer at pH 7.4 after 1.5 hrs by liquid microdilution assay; method in brief: as §1
[6] = test system: Enterococcus faecium; experiment: Bactericidal activity against Enterococcus faecium isolate 5 with AMP-AMC-CIP-CLI-ERY-GEN-KAN-LVX-SXT-TEC-VAN resistance phenotype assessed as concentration required for >= 3 log10 CFU/ml reduction in viable bacteria in sodium phosphate buffer at pH 7.4 after 1.5 hrs by liquid microdilution assay; method in brief: as §1
[7] = test system: Staphylococcus aureus; experiment: Bactericidal activity against Staphylococcus aureus isolate 3 with AMC-AMP-CIP-ERY-GEN-LVX-OXA resistance phenotype assessed as concentration required for >= 3 log10 CFU/ml reduction in viable bacteria in sodium phosphate buffer at pH 7.4 after 1.5 hrs by liquid microdilution assay; method in brief: as §1
[8] = test system: Stenotrophomonas maltophilia; experiment: Bactericidal activity against Stenotrophomonas maltophilia isolate 1 with AMK-CIP-CTX-IPM-MEM-SAM-TZP resistance phenotype assessed as concentration required for >= 3 log10 CFU/ml reduction in viable bacteria in sodium phosphate buffer at pH 7.4 after 1.5 hrs by liquid microdilution assay; method in brief: as §1
[9] = test system: Stenotrophomonas maltophilia; experiment: Bactericidal activity against Stenotrophomonas maltophilia isolate 2 with AMK-CIP-CTX-IPM-MEM-SAM-TZP resistance phenotype assessed as concentration required for >= 3 log10 CFU/ml reduction in viable bacteria in sodium phosphate buffer at pH 7.4 after 1.5 hrs by liquid microdilution assay; method in brief: as §1
[10] = test system: Acinetobacter baumannii; experiment: Bactericidal activity against Acinetobacter baumannii isolate 3 with AMP-AMC-CFZ-CIP-IPM-SXT-TET-TOB resistance phenotype assessed as concentration required for >= 3 log10 CFU/ml reduction in viable bacteria in sodium phosphate buffer at pH 7.4 after 1.5 hrs by liquid microdilution assay; method in brief: as §1

H-GIFSKLAGKKLKNLLISG-NH2
Activity [1]: 0.5 µM
Activity [2]: 64 µM
Activity [3]: 128 µM
Time [4]: 2 min
Activity [5]: 2 µM
Activity [6]: 2 µM
Activity [7]: 8 µM
Activity [8]: 0.5 µM
Activity [9]: 0.5 µM
Activity [10]: 1 µM
